TRAIL sens C8: sensitizes caspase-8 expressing cells to TRAIL; NB7+C8 cells + TRAIL, ATPlite viability luminescence; inhibition (viability loss, TRAIL sensitization), % at 10 µM; 1% of 360,000 active;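 active = compounds causing at least 50% loss of cell viability in the single-dose screen, relative to plate controls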
PPC-1+TRAIL kill: PPC-1 cancer cell killing with TRAIL present. PPC-1 cells + TRAIL, ATPLite viability luminescence. cell killing (% activity), % at 4 µM or 5 µM. 0.41% of 220,000 active;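 active = cell killing above 50% in the first pass at 4 µM, then a duplicate retest at 5 µM averaging 50% or more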;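 also: plate controls were cells with TRAIL plus DMSO for no effect and medium-only wells lacking cells for full effect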
HSP90 inh: inhibitors of HSP90 luciferase refolding in rabbit reticulocyte lysate; luciferase refolding luminescence, 3 h; inhibition, % at 5.6 µM; 0.91% of 290,000 active;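 active = inhibition above the screen-wide mean plus 3 SD, computed separately per campaign, cut at about 16% in these data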;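 also: 0% = DMSO wells and 100% = 60 µM geldanamycin wells; inhibitors lower the luminescence because luciferase stays unfolded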
STAT3 inh: inhibitors of IL-6 induced STAT3 signaling | U3A cells, IL-6 STAT3-luciferase reporter, luminescence; host cell line lacks STAT1 | inhibition, % at 5.5 µM | 0.89% of 190,000 active | AID 862;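 active = inhibition above the mean inhibition across all screened compounds plus 3 SD, cut at about 44% in these data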;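 also: 0% = DMSO only wells and 100% = 100 µM nifuroxazide control wells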
FLuc stim CS: affects firefly luciferase, flagging false hits in luciferase stimulation screens; ATPlite luciferase biochemical, luminescence, 10 min; 0 = ATP-free wells, 1 = DMSO control; activation factor at 10 µM; 200,000 tested, under 10 active; AID 1027;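 active = luciferase activation factor, scaled between plate controls, of at least 2 with compound at 10 µM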
Target sequence (P08659 whole entry, looked up): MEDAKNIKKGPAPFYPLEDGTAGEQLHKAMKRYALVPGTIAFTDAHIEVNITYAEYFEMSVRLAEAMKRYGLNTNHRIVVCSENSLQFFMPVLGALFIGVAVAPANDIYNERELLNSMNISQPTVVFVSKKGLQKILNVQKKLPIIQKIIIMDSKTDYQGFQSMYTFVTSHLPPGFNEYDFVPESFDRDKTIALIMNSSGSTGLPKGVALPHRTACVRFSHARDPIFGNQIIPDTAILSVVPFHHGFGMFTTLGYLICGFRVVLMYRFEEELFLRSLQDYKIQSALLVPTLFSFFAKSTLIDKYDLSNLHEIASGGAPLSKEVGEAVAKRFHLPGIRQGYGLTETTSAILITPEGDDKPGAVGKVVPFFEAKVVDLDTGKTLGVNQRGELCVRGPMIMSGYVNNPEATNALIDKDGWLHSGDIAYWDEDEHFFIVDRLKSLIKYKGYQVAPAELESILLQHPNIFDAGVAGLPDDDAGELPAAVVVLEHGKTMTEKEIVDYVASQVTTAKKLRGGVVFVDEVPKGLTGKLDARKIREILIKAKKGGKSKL
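Material: Luciferase/luciferin reagent mix | Doses: Test compounds dosed from 2 mM stocks in 100% DMSO | Timing: 10 min incubation after luciferase reagent addition, room temperature | Measured by: Luminescence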
FLuc inhib CS: inhibits firefly luciferase, flagging false hits in luciferase inhibition screens; inhibition, % at 10 µM; P08659; AID 1006; ATPLite firefly luciferase biochemical luminescence, 10 min; 1.5% of 200,000 active;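 active = inhibition above about 50% when tested at 10 µM, limit read from the data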
Active calls of the source: *; . = not tested or not shown. Sampled rows, rich in hits. Any-hit rate of the full collection: about 2.2%.

SMILES | TRAIL sens C8 | PPC-1+TRAIL kill | HSP90 inh | STAT3 inh | FLuc stim CS | FLuc inhib CS
COc1ccc(-c2cnnc(N/N=C/c3ccc(O)c(O)c3)n2)cc1 | 11 | 44 | -5 | 2 | 0.1 | 85*
COCCn1c(SCC(=O)NC2CCCC(C)C2C)nc2ccccc2c1=O (configuration not stated) | 2 | . | . | . | . | .
CCOc1cc(NC(=O)CCl)c(OCC)cc1NC(=O)CCl | 91* | 16 | -1 | . | . | .
O=C(O/N=C1/CCCc2occc21)c1ccc(F)cc1 | -4 | -8 | -1 | 5 | 0.2 | 80*
CNc1nc(-c2ccccn2)nnc1-c1ccccc1 | -3 | 23 | 1 | 3 | 1 | -2
N/C(=N\OC(=O)Cc1ccccc1)c1cccc(Br)c1 | -2 | 18 | 1 | 10 | 0.9 | 10
CSCCC(NC(=O)c1cc(C)oc1C)C(=O)O (configuration not stated) | -10 | -5 | -2 | -4 | 1 | -3
Cc1ccc(C(=O)O/N=C(\N)c2ccc(Br)cc2)cc1 | 81* | 24 | 2 | 18 | 0.7 | 30
CCOC(=O)c1ccc(Nc2ncnc3nc[nH]c23)cc1 | 34 | 33 | -2 | 17 | 0.5 | 50*
NC1=NN=C(c2ccc3c(c2)OCCO3)CS1 | 47 | 23 | 2 | 66* | 0.2 | 79*
CSc1nnc(NC(=O)c2nc(S(=O)(=O)Cc3ccccc3F)ncc2Cl)s1 | 81* | . | 1 | . | . | .
O=c1[nH]c2ccc(Cl)cc2c(O)c1-c1ccccc1 | -1 | 0 | 2 | 83* | 0.8 | 18
O=C(N/N=C/C(Br)=C\c1ccccc1)c1n[nH]c2c1CCC2 | 36 | 37 | 4 | -50 | 0.6 | 42
O=C(Nc1nnc(-c2ccc(Cl)cc2)o1)C1CCCCC1 | 1 | 4 | . | . | . | .
O=C(Nc1ccc2cn[nH]c2c1)c1ccccc1F | 22 | 16 | 1 | 4 | 0.5 | 53*
CNC[C@H]1Oc2c(NS(=O)(=O)c3ccccc3)cccc2C(=O)N([C@H](C)CO)C[C@@H]1C | 2 | . | . | . | . | .
Cc1sc(NC(=O)c2ccco2)c(C(c2cccnc2)N2CCN(CCO)CC2)c1C (configuration not stated) | -4 | 9 | -3 | 15 | 1 | -4
O=C(COc1ccccc1Cl)Nc1ccc(Cl)cn1 | 50* | 38 | -1 | 12 | 0.3 | 69*
CC(=O)/C(N=Nc1ccc2c(c1)OCO2)=C(\C)O | 8 | 23 | -4 | -6 | 0.8 | 16
COc1ccc(C2=NO[C@@](CC(=O)O)(C(=O)Nc3ccc4c(c3)OCCO4)C2)cc1 | 6 | . | 0 | . | . | .
Cc1cc(NCc2ccccn2)nc2ccccc12 | 17 | -19 | 4 | 24 | 1 | 3
Cc1nc(NC(=O)/C=C/c2ccccc2)sc1C(=O)Nc1ccc(Cl)cc1 | 18 | 20 | 3 | 12 | 1.1 | -8
COc1cc(/C=C2\CCCc3c2nc2ccccc2c3C(=O)O)cc(Br)c1O | -16 | . | -3 | . | . | .
O=C(Nc1ccc(-c2nc3ccc(NC(=O)c4cccs4)cc3[nH]2)cc1)c1cccs1 | 32 | -9 | 3 | 9 | 1.1 | -7
O=C1CCc2cc(NS(=O)(=O)c3ccccc3)cc3c2N1CC3 | -12 | . | . | . | . | .
Oc1ccc(/C=N/NC(=S)Nc2cccnc2)cc1 | 71* | 40 | 9 | . | . | .

Source: PubChem (several laboratories)
